Here are results for four molecules from ChEMBL document CHEMBL1126882, “Orally active central dopamine and serotonin receptor ligands: 5-, 6-, 7-, and 8-[[trifluoromethyl)sulfonyl]oxy]-2-(di-n-propylamino)tetralins and the formation of active metabolites in vivo” (J Med Chem, 1993).

The source made the active and inactive calls. The calls are words filed in the database; no cut-off is given here.

In data set [1] the test system is Rattus norvegicus. Briefly: Effective dose for half-maximal decrease in the accumulation of 5-hydroxytryptophan (5-HTP) in reserpinized rat brain limbic area by sc administration; Inactive. Type of data set: functional, organism-based. The procedure, abridged: (§1)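 Male Sprague-Dawley rats (200-300 g) got reserpine 5 mg/kg sc 18 h before. The test drug (saline) was given sc or po (po rats fasted 18 h), with NSD 1015, 30 min before decapitation. DOPA and 5-HTP in limbic, striatal and hemispheral tissue were measured by HPLC-ED. ED50 (half-maximal decrease) was taken from 4-6-dose curves, with deviation estimated graphically from SEM.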

For data set [2], the system named is Rattus norvegicus. Put plainly: Effective dose for half-maximal decrease in the accumulation of 5-hydroxytryptophan (5-HTP) in reserpinized rat brain striatal area by po administration; Partial response at the highest dose tested. Type of data set: functional, organism-based. The procedure, abridged:
as §1

The nature of data set [3]: Half-lives were estimated from the elimination phase of the blood conc-time curve after oral administration. Type of data set: ADME, organism-based. As to conditions: whole blood. The procedure, abridged:
(§2)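 Male Sprague-Dawley rats (300 g) with arterial catheters were dosed 24 h after surgery. Doses: 40 μmol/kg po by gavage and 5 μmol/kg iv, or 20 po and 1 iv. Po rats were fasted 18 h. Blood was sampled from 5 min to 12 h and measured by GC-MS after extraction at pH 11 against an internal standard, samples in duplicate. AUC po/iv came from n = 4 per route. Half-life was read graphically from the oral elimination phase.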

A short description of data set [4]: Effective dose for half-maximal decrease in the accumulation of 5-hydroxytryptophan (5-HTP) in reserpinized rat brain hemispheral area by po administration. Type of data set: functional. The procedure, abridged:
as §1

The subject of data set [5] is Rattus norvegicus. Briefly: post-synaptic agonistic effects by increase in locomotor activity at the dose of 50 umol/kg, sc in reserpinized rat. Type of data set: functional.
The test system of data set [6] is Rattus norvegicus. Briefly: Effective dose for half-maximal decrease in the accumulation of 5-hydroxytryptophan (5-HTP) in reserpinized rat brain striatal area by sc administration; Partial response at the highest dose tested. Type of data set: functional, organism-based. The procedure, abridged: as §1
For data set [7], the species on record is Rattus norvegicus. Briefly: DA agonist induced behavior was charecterised by increased locomotion, sniffing and licking.++ indicates high intensity of behavioral effect. Type of data set: functional, organism-based. The procedure, abridged:
(§3)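 Male Sprague-Dawley rats (200-300 g) given reserpine 5 mg/kg sc in the neck 18 h before testing. The test compound, in 0.9% saline, was given sc in the neck (n = 4-5). Rats were placed singly in photocell motility meters right after dosing. Counts were recorded over 30 min, alongside gross behavioural observation of 5-HT and DA signs. Statistics: ANOVA with Fischer's PLSD versus reserpine controls.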

In data set [8] the test system is Rattus norvegicus. Put plainly: Effective dose for half-maximal decrease in the accumulation of 5-hydroxytryptophan (5-HTP) in reserpinized rat brain hemispheral area by sc administration; Partial response at the highest dose tested. Type of data set: functional, organism-based. The procedure, abridged:
as §1

For data set [9], the target named is T1, Dopamine receptor (Rattus norvegicus) (UniProt P25115+P19020+P30729+P18901+P61169). Briefly: Effective dose for half-maximal decrease in the accumulation of DOPA in reserpinized rat brain striatal area by po administration. Type of data set: functional, organism-based. The procedure, abridged:
as §1

Data set [10] can be described thus: Effective dose for half-maximal decrease in the accumulation of 5-hydroxytryptophan (5-HTP) in reserpinized rat brain limbic area by po administration. Type of data set: functional. The procedure, abridged: as §1
In data set [11] the target is T1, Dopamine receptor (Rattus norvegicus). Briefly: Effective dose for half-maximal decrease in the accumulation of DOPA in reserpinized rat brain limbic area by sc administration. Type of data set: functional, organism-based. The procedure, abridged: as §1
Data set [12] concerns the target T2, D(2) dopamine receptor (Rattus norvegicus, UniProt P61169). Briefly: Binding affinity against dopamine receptor D2 in homogenated rat brain tissue, using by ([3H]N00437) as radioligand. Type of data set: tissue-based. The procedure, abridged:
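Striata from male Wistar rats were washed in Tris (pH 7.5) containing EDTA, KCl and CaCl2. Tissue (1.25 mg original) was incubated with 0.2 nM [3H]-N-0437 (final) for 90 min at 25 °C, then filtered and counted by scintillation. Nonspecific binding was defined with 1 μM 6,7-ADTN. IC50 was read from a hand-fitted sigmoid curve, in triplicate.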

The target of data set [13] is T1, Dopamine receptor (Rattus norvegicus). Put plainly: Effective dose for half-maximal decrease in the accumulation of DOPA in reserpinized rat brain hemispheral area by sc administration; Partial response at the highest dose tested. Type of data set: functional, organism-based. The procedure, abridged:
as §1

Data set [14] is described as follows: Area under curve ratio was determined (po/iv). Type of data set: functional. The procedure, abridged:
as §2

Data set [15] has as its target T2, D(2) dopamine receptor. Put plainly: Binding affinity against dopamine receptor D2 in rat brain tissue using [3H]spiperone. Type of data set: tissue-based. The procedure, abridged: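 Rat striatal membranes were prepared in 50 mM potassium phosphate (pH 7.4). They were incubated with 0.5 nM [3H]spiperone (3 mg original tissue) for 10 min at 37 °C. Specific binding was defined with 10 μM 6,7-ADTN. Six drug concentrations (10⁻⁴-10⁻⁹ M) were tested, in triplicate or in a single experiment.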

For data set [16], the target named is T1, Dopamine receptor (Rattus norvegicus). Briefly: Effective dose for half-maximal decrease in the accumulation of DOPA in reserpinized rat brain limbic area by po administration. Type of data set: functional, organism-based. The procedure, abridged: as §1
The target is the same in data set [17]. Briefly: Effective dose for half-maximal decrease in the accumulation of DOPA in reserpinized rat brain striatal area by sc administration. Type of data set: functional, organism-based. The procedure, abridged: as §1
Data set [18] has as its target T3, 5-hydroxytryptamine receptor 1A (Rattus norvegicus, UniProt P19327).
T3 sequence (P19327 whole entry): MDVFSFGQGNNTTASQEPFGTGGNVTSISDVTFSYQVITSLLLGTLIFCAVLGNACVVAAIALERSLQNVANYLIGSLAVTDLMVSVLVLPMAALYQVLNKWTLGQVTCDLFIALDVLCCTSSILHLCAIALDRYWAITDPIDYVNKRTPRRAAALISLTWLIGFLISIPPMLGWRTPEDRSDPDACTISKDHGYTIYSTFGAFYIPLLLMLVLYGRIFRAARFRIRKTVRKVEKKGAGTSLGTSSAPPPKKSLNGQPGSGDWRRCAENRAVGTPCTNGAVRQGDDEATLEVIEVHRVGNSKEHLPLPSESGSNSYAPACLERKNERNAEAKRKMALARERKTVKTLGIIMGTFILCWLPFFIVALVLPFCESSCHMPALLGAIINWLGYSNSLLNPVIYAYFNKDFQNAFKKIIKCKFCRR
Briefly: Binding affinity against 5-hydroxytryptamine 1A receptor in homogenated rat brain tissue, using by [3H]8-OH-DPAT as radioligand. Type of data set: tissue-based. The procedure, abridged:
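Rat brain homogenate was washed and preincubated in 50 mM Tris (pH 8.0) containing NaCl, CaCl2 and MgCl2, plus 10 μM pargyline. Nonspecific binding was defined with 10 μM 5-HT. Six drug concentrations (10⁻⁴-10⁻⁹ M) were tested, triplicate or single run. IC50 came from a semilog plot with linear regression.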

Data set [19] deals with Rattus norvegicus. Put plainly: post-synaptic agonistic effects by increase in locomotor activity at the dose of 12.5 umol/kg, sc in reserpinized rat (p<0.005). Type of data set: functional. The procedure, abridged:
as §3

In data set [20] the test system is Rattus norvegicus. Briefly: Effective dose for half-maximal decrease in the accumulation of 5-hydroxytryptophan (5-HTP) in reserpinized rat brain hemispheral area by sc administration; Inactive. Type of data set: functional, organism-based. The procedure, abridged: as §1
The target of data set [21] is T1, Dopamine receptor (Rattus norvegicus). Briefly: Effective dose for half-maximal decrease in the accumulation of DOPA in reserpinized rat brain hemispheral area by sc administration; Inactive. Type of data set: functional, organism-based. The procedure, abridged: as §1
Data set [22] deals with Rattus norvegicus. Put plainly: Effective dose for half-maximal decrease in the accumulation of 5-hydroxytryptophan (5-HTP) in reserpinized rat brain striatal area by sc administration; Inactive. Type of data set: functional, organism-based. The procedure, abridged: as §1
The species named for data set [23] is Rattus norvegicus. Briefly: DA agonist induced behavior was charecterised by increased locomotion, sniffing and licking.+ indicates low intensity of behavioral effect. Type of data set: functional, organism-based. The procedure, abridged: as §3
Data set [24] concerns the target T1, Dopamine receptor (Rattus norvegicus). Put plainly: Effective dose for half-maximal decrease in the accumulation of DOPA in reserpinized rat brain striatal area by sc administration; partial response at the highest dose tested. Type of data set: functional, organism-based. The procedure, abridged: as §1
For data set [25] the target is unchanged. Put plainly: Effective dose for half-maximal decrease in the accumulation of DOPA in reserpinized rat brain hemispheral area by sc administration; partial response at the highest dose tested. Type of data set: functional, organism-based. The procedure, abridged:
as §1

The nature of data set [26]: Effective dose for half-maximal decrease in the accumulation of 5-hydroxytryptophan (5-HTP) in reserpinized rat brain limbic area by sc administration. Type of data set: functional. The procedure, abridged:
as §1

Data set [27] is filed under the species Rattus norvegicus. Put plainly: 5-HT behavioral syndrome was determined by observing flat body posture and forepaw threading in rat.++ indicates […] intensity of behavioral effect. Type of data set: functional, organism-based. The procedure, abridged: as §3
The subject of data set [28] is Rattus norvegicus. Briefly: post-synaptic agonistic effects by increase in locomotor activity at the dose of 50 umol/kg, sc in reserpinized rat (p<0.005). Type of data set: functional.
Data set [29] has as its target T1, Dopamine receptor (Rattus norvegicus). Briefly: Effective dose for half-maximal decrease in the accumulation of DOPA in reserpinized rat brain limbic area by sc administration; partial response at the highest dose tested. Type of data set: functional, organism-based. The procedure, abridged:
as §1

The nature of data set [30]: Effective dose for half-maximal decrease in the accumulation of 5-hydroxytryptophan (5-HTP) in reserpinized rat brain hemispheral area by sc administration. Type of data set: functional. The procedure, abridged:
as §1

Data set [31] in a line: Effective dose for half-maximal decrease in the accumulation of 5-hydroxytryptophan (5-HTP) in reserpinized rat brain striatal area by sc administration. Type of data set: functional. The procedure, abridged: as §1
In data set [32] the test system is Rattus norvegicus. Briefly: Effective dose for half-maximal decrease in the accumulation of 5-hydroxytryptophan (5-HTP) in reserpinized rat brain limbic area by sc administration; partial response at the highest dose tested. Type of data set: functional, organism-based. The procedure, abridged: as §1

T2 sequence (P61169 whole entry): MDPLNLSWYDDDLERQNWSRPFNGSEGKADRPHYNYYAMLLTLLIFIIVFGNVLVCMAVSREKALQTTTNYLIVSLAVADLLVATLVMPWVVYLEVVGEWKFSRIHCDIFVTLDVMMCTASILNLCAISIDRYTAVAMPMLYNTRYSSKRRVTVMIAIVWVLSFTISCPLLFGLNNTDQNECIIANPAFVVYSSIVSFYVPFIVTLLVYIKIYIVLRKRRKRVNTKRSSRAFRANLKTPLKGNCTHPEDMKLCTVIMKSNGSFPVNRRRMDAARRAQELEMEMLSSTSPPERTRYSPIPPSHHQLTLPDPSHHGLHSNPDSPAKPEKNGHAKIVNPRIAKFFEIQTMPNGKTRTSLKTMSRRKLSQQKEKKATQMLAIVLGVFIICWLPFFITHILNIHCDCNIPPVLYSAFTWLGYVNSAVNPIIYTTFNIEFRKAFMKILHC

`CCCN(CCC)C1CCc2c(cccc2OS(=O)(=O)C(F)(F)F)C1` (centres undefined): in the data set with Rattus norvegicus [1], the ED50 (as a rule, the midpoint of the dose-response relation) is “inactive”. The ED50 entry in the data set with Rattus norvegicus [2] was “Weak activity”; in data set [4], 5.4 µmol/kg; in the data set on Rattus norvegicus [6], “Weak activity”; in the data set on Rattus norvegicus [8], “Weak activity”; in [9] it was 7.9 µmol/kg; in data set [10], 3 µmol/kg. For the same molecule, the ED50 in data set [11] is 0.4 µmol/kg; in data set [13], “Weak activity”; in data set [16], 6.2 µmol/kg; in data set [17] it was 0.5 µmol/kg. For the same molecule, the half-life (as a rule, how long it takes for the measured level to halve) in data set [3] was 1.5 h. For the same molecule, the Counts/30 min in the data set with Rattus norvegicus [5] was 170. Moreover, in the data set filed under Rattus norvegicus [7], the Behavioral observation result was “Active”. For the same molecule, the figures for the Ki (on D(2) dopamine receptor [12]; on D(2) dopamine receptor [15]; in data set [18]) were 28 nM, 64 nM and 160 nM, respectively. For the same molecule, in data set [14], the Ratio is 8.5.
Consider `CCCN(CCC)C1CCc2cc(OS(=O)(=O)C(F)(F)F)ccc2C1` (centres undefined), for which the ED50 result (in the data set on Rattus norvegicus [1]; with Rattus norvegicus [20]; in [21]; with Rattus norvegicus [22]) was “inactive” throughout. The molecule also displayed a Counts/30 in the data set on Rattus norvegicus [19] of 80 min. Besides, the ED50 in data set [11] stood at 2 µmol/kg; in data set [17], 1.3 µmol/kg. Moreover, the Ki (commonly the dissociation constant of the complex between target and ligand, obtained from inhibition or displacement) on D(2) dopamine receptor [12] was 99 nM; on D(2) dopamine receptor [15], 1570 nM; in data set [18] it was 16000 nM. Further, the Behavioral syndrome result in the data set filed under Rattus norvegicus [23] is “Partially active”.
For `CCCNC1CCc2cccc(OS(=O)(=O)C(F)(F)F)c2C1` (centres undefined), the ED50 entry in data set [24] is “Weak activity”; in [25], “Weak activity”; in data set [26] it was 1.2 µmol/kg; in data set [29], “Weak activity”; in data set [30], 1.1 µmol/kg; in data set [31], 0.8 µmol/kg. Further, the Behavioral syndrome entry in the data set filed under Rattus norvegicus [27] is “Active”. Besides, in the data set on Rattus norvegicus [28], the Counts/30 was determined as 120 min. In addition, the Ki worked out at 1360 nM at D(2) dopamine receptor [15] and 3.8 nM in data set [18].
As for `CCCN(CCC)C1CCc2ccc(OS(=O)(=O)C(F)(F)F)cc2C1` (centres undefined), the 50% effective dose (ED50) result is “Weak activity” with Rattus norvegicus [32]; “Weak activity” in [25]; 1.6 µmol/kg in data set [11]; 27 µmol/kg in [30]; 0.4 µmol/kg in [17]; 34 µmol/kg in data set [31]. In the data set on Rattus norvegicus [28], the Counts/30 amounted to 170 min. For the same molecule, the Ki on D(2) dopamine receptor [12] worked out at 150 nM; at D(2) dopamine receptor [15], 1300 nM; in data set [18] it was 360 nM.
